Measurements taken from ChEMBL document CHEMBL1121946, “Antiallergy agents. 2. 2-Phenyl-5-(1H-tetrazol-5-yl)pyrimidin-4(3H)-ones” (1982).

How the values were obtained:
Rattus norvegicus [1] = test: Antiallergic activity in the passive cutaneous anaphylaxis (PCA) model in the rat was determined after oral administration; assay type: functional; details: read-out: ID50 (the source's name)
Outline: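 Male Sprague-Dawley rats underwent a modified Ovary PCA screen, with challenge 24 h after sensitization. Compounds were solubilized in aqueous NaHCO3 when possible; otherwise they were suspended in aqueous sodium citrate containing Tween 40/sodium carboxymethylcellulose. Dosing was oral, 10 min prior to antigen challenge.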

Rattus norvegicus [2] = test: Antiallergic activity in the passive cutaneous anaphylaxis (PCA) model in the rat was determined after iv administration; assay type: functional; details: read-out: ID50 (the source's name)
Outline: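 Rat PCA screen (modified Ovary method) in male Sprague-Dawley rats, with a 24 h interval between sensitization and antigen challenge. Compounds were dissolved in aqueous NaHCO3 where possible; otherwise they were suspended in aqueous sodium citrate with Tween 40/sodium carboxymethylcellulose. Dosing was intravenous, 1 min before antigen challenge.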

Row | Compound | ED50 (Rattus norvegicus [1]) [mg/kg] | ED50 (Rattus norvegicus [2]) [mg/kg]
1 | CCCOc1ccc(OC)cc1-c1ncc(-c2nn[nH]n2)c(O)n1 | 0.03 | –
2 | COc1ccccc1-c1ncc(-c2nn[nH]n2)c(O)n1 | 0.1 | –
3 | CCCCCOc1ccccc1-c1ncc(-c2nn[nH]n2)c(O)n1 | 0.4 | –
4 | CC(C)COc1ccccc1-c1ncc(-c2nn[nH]n2)c(O)n1 | 0.1 | –
5 | O=C([O-])c1cc(=O)c2c(OCC(O)COc3cccc4oc(C(=O)[O-])cc(=O)c34)cccc2o1.[Na+].[Na+] [CROMOLYN SODIUM] | > 30 | 0.3
6 | CCC(C)Oc1ccccc1-c1ncc(-c2nn[nH]n2)c(O)n1 (stereo not given) | 0.05 | –
7 | CCOc1ccccc1-c1ncc(-c2nn[nH]n2)c(O)n1 | 0.09 | 0.02
8 | CCCCOc1ccccc1-c1ncc(-c2nn[nH]n2)c(O)n1 | 0.07 | –
9 | CCCOc1ccccc1-c1ncc(-c2nn[nH]n2)c(O)n1 | 0.04 | 0.004
10 | CCCOc1ccc(N)cc1-c1ncc(-c2nn[nH]n2)c(O)n1 | 0.1 | –
11 | CC(C)Oc1ccccc1-c1ncc(-c2nn[nH]n2)c(O)n1 | 0.04 | 0.02
12 | CCCOc1ccc(N(C)C)cc1-c1ncc(-c2nn[nH]n2)c(O)n1 | 0.4 | –
13 | C=CCOc1ccccc1-c1ncc(-c2nn[nH]n2)c(O)n1 | 0.24 | –
14 | Oc1nc(-c2ccccc2OCC2CC2)ncc1-c1nn[nH]n1 | 0.07 | –
15 | Oc1nc(-c2ccccc2)ncc1-c1nn[nH]n1 | 100 | –
16 | CCCOc1ccc([N+](=O)[O-])cc1-c1ncc(-c2nn[nH]n2)c(O)n1 | 5 | –
